Test results: publication PMC8157486 (Chemical Science, 2020)
“Also recorded” adds a separate entry of the source. Bridge positions count the residues as written; N and C are the ends. Square brackets hold non-standard residues; d marks the D form. Triazole bridges read from a SMILES are 1,4-linked. Peptide text beside a SMILES is read from it. * marks the point of attachment. Biotin = O=C1N[C@H]2[C@H](CS[C@H]2CCCCC(=O)*)N1; Lys(N3) = [N-]=[N+]=NCCCC[C@H](N)C(=O)O; PEG5 = NCCOCCOCCOCCOCCOCCC(=O)O; Pra = C#CC[C@H](N)C(=O)O

Tests used:
[1] = system: K. pneumoniae cells (strain BAA 2146); experiment: Flow cytometry antibody recruitment; assay type: cell-based, Klebsiella pneumoniae; details: >18 000 single cells
How it was run: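 Cells grown overnight in G-CAA medium, washed, and incubated with DNP-conjugated PCC. After a wash they were stained with Alexafluor488-labelled anti-DNP antibody, washed, resuspended in PBS and held 2 d at 4 °C. Cytometer calibrated with 3.5 μm fluorescent beads. Excitation 488 nm, emission 530 nm. Gated on single cells, with an unstained FMO control setting the DNP+ gate.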

[2] = system: Escherichia coli (E. coli); experiment: Whole-cell ELISA, biotinylated PCC binding; assay type: cell-based; details: biotinylated PCC at 5 μM; does not express MrkA; Fig. 5C
How it was run: (§1)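 10^8 bacteria per test, from overnight cultures at 37 °C with shaking in G-CAA (promotes MrkA) or LB medium. Blocked in PBS-1% BSA (1 h, 37 °C), then incubated with biotinylated PCC in PBS-BSA (1 h, 37 °C). Washed thrice, then streptavidin-HRP (1:1000, 1 h, 37 °C). Developed with TMB, quenched with 2 N H2SO4, absorbance read at 450 nm.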

[3] = system: K. pneumoniae cells (strain BAA 1705); experiment: Whole-cell ELISA on cells cultured in G-CAA media or LB; assay type: cell-based, Klebsiella pneumoniae; details: biotinylated PCC at 50 μM; Fig. S7B
[4] = system: MrkA-knockout KPPR1 cells; experiment: Whole-cell ELISA, biotinylated PCC binding; assay type: cell-based, Klebsiella pneumoniae; details: mrkA (with mrkB and mrkC) knocked out
How it was run: as §1

[5] = system: MrkA-producing multidrug-resistant K. pneumoniae (strains BAA 1705 & 2146); experiment: Whole-cell ELISA, biotinylated PCC binding; assay type: cell-based, Klebsiella pneumoniae; details: Fig. 5C; for whole-cell ELISA signal (SAv-HRP, 450 nm): biotinylated PCC at 5 μM; for binding selectivity towards MrkA-expressing K. pneumoniae cells versus non-target bacteria: whole-cell ELISA versus E. coli and S. Typhimurium
How it was run: as §1

[6] = system: wild type MrkA-expressing KPPR1 cells (ATCC 43816); experiment: Whole-cell ELISA, biotinylated PCC binding; assay type: cell-based, Klebsiella pneumoniae; details: biotinylated PCC at 5 μM down to 5 nM; cells cultured in G-CAA media; 1 h 37 °C
How it was run: as §1

[7] = system: Salmonella enterica serovar Typhimurium (S. Typhimurium); experiment: Whole-cell ELISA, biotinylated PCC binding; assay type: cell-based; details: biotinylated PCC at 5 μM; does not express MrkA; Fig. 5C
How it was run: as §1

[8] = molecular target: T1, full-length recombinant MrkA protein (Klebsiella pneumoniae, UniProt P12267); experiment: Sandwich ELISA: immobilised biotinylated PCC captures full-length MrkA; assay type: binding
T1 sequence (P12267 23-202): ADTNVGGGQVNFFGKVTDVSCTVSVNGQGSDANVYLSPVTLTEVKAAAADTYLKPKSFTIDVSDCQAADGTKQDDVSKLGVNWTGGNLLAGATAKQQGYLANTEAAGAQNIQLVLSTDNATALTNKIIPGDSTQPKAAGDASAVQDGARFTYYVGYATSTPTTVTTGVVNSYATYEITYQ
How it was run: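 NeutrAvidin-coated wells were loaded with 2 μM biotinylated PCC (2 h, room temperature), then blocked overnight in 5% milk at 4 °C. Recombinant MrkA (N-terminal 6xHis-SUMO tag) was titrated for 1 h, followed by rabbit anti-His pAb (1:5000, 1 h) and anti-rabbit HRP (1:2000, 1 h). Peroxidase substrate developed for 1–40 min and was quenched with 1 M H2SO4.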

[9] = system: K. pneumoniae cells (strain BAA 1705); experiment: Gentamicin protection assay: phagocytosis and opsonophagocytic killing; assay type: cell-based, Klebsiella pneumoniae; details: for colony counts at 1 h (phagocytosis), control treatments: AR-PCC only (5 μM, no anti-DNP) or anti-DNP antibody only, triplicate
How it was run: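 Bacteria opsonized with DNP-PCC (5 μM, PBS-1% BSA, 1 h, 37 °C), then anti-DNP (1:1000, 1 h, 37 °C). They infected immortalised mouse BMDMs (RPMI, 10% serum) at MOI 50 for 0.5 h at 37 °C. After washing, gentamicin 100 μg ml−1 was added. At 1 h and 24 h, macrophages were lysed in 0.2% Triton X-100 and CFU plated on LB agar. Triplicate.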

For “cy(HNGPT)-DNP (sidechain bridge or staple)”, the “fluorescence intensity (Alexafluor 488 anti-DNP), flow cytometry” value ([1]; control AR-PCC at 50 μM plus anti-DNP, predominantly) was < 1.0 × 10^1.
For cy(LLFFA) (sidechain bridge or staple), the “whole-cell ELISA signal (SAv-HRP, 450 nm)” value (shortened to “whole-cell ELISA signal”) [2] was “low signals”, the “whole-cell ELISA binding, G-CAA versus LB culture” value [3] was “bound K. pneumoniae cells regardless of MrkA-expression level” and the “whole-cell ELISA signal” value [4] was “ELISA intensities comparable to baseline”. For the same compound, the “whole-cell ELISA signal” value [5] was “low signals”, the “whole-cell ELISA signal” value [6] was “much lower intensities” and the “whole-cell ELISA signal” value [7] was “low signals”.
In the case of “2: L-to-A substitution analogue of cy(LLFFF) (ALFFF; macrocycle closed by azidolysine-propargylglycine cyclization; N-terminal Biotin-peg group) [Compound 2]”, the “MrkA binding (ELISA signal) compared to unmodified cy(LLFFF), alanine scan” value ([8]; full-length MrkA, N-terminal Biotin-peg PCCs, Fig. 4A) is reported as “Modestly lower binding”.
For “17: cy(LLFFF) with a hexa-arginine tag (RRRRRRLLFFF; LLFFF closed into a macrocycle by azidolysine-propargylglycine cyclization; N-terminal Biotin-peg group) [Compound 17]”, the “binding of MrkA protein in mouse sera” value ([8]; MrkA protein at 250 nM in solutions of 10 and 100% mouse sera, Fig. 4B inset, listed as cy(LLFFF)+R6) was “bound MrkA protein in solutions of 10 and 100% mouse sera, albeit at lower levels versus in 0% serum; also recorded: binds MrkA protein in the context of sera” and the “binding selectivity towards MrkA-expressing K. pneumoniae cells versus non-target bacteria” value [5] was “similarly high selectivity”.
With “cy(LLFFF)-DNP (sidechain bridge or staple)” the “fluorescence (Alexafluor 488 anti-DNP), flow cytometry, versus controls” value ([1]; AR-PCC at 1 or 5 μM plus secondary antibody) was “much higher fluorescence”, the “colony counts at 24 h (opsonophagocytic killing)” value ([9]; 24 h of incubation, AR-PCC 5 μM plus anti-DNP) was “little to no cell counts” and the “colony counts at 1 h (phagocytosis), control treatments” value (“colony counts at 1 h (phagocytosis)” below) [9] was “None of these treatments elicited phagocytosis above the basal level”.
“cy(LLFFF)+R6-DNP (sidechain bridge or staple)” was tested, and the “colony counts at 1 h (phagocytosis)” value [9] was “None of these treatments elicited phagocytosis above the basal level”.
With `CC(C)C[C@@H]1NC(=O)[C@@H](NC(=O)CCOCCOCCOCCOCCOCCNC(=O)CCCC[C@@H]2SC[C@@H]3NC(=O)N[C@@H]32)Cc2cn(nn2)CCCC[C@@H](C(N)=O)NC(=O)[C@H](Cc2ccccc2)NC(=O)[C@H](Cc2ccccc2)NC(=O)[C@H](Cc2ccccc2)NC(=O)[C@H](CC(C)C)NC1=O` [cy(LLFFF)] ({Biotin-PEG5}-[Pra]LLFFF[Lys(N3)]-NH2; triazole 1-7) the “whole-cell ELISA signal” value [2] was “only weak signals”, the “whole-cell ELISA binding, G-CAA versus LB culture” value [3] was “bound K. pneumoniae cells regardless of MrkA-expression level” and the “whole-cell ELISA signal” value [4] was “ELISA intensities comparable to baseline”. For the same compound, the “whole-cell ELISA signal” value [5] was “strong signals”, the “binding selectivity towards MrkA-expressing K. pneumoniae cells versus non-target bacteria” value [5] was “excellent binding selectivity” and the “whole-cell ELISA signal” value [6] was “strong signals”. For the same compound, the “whole-cell ELISA signal” value [7] was “only weak signals”.
With “cy(LLFFA)-DNP (sidechain bridge or staple)” the “colony counts at 1 h (phagocytosis)” value [9] was “None of these treatments elicited phagocytosis above the basal level”.
